Measured values from ChEMBL document CHEMBL1154352, “Toll-like receptor 7 selective synthetic oligoribonucleotide agonists: synthesis and structure-activity relationship studies” (J Med Chem, 2009).
The source made the active and inactive calls. The calls are words filed in the database; no cut-off is given here.

How the values were obtained:
[1] = biological target: T1, Toll-like receptor 7 (Homo sapiens) (UniProt Q9NYK1); assay: Activation of human TLR7 expressed in HEK293XL assessed as fold induction of NF-kappaB activity at 50 ug/ml after 18 hrs by reporter gene assay relative to control
T1 sequence (whole entry): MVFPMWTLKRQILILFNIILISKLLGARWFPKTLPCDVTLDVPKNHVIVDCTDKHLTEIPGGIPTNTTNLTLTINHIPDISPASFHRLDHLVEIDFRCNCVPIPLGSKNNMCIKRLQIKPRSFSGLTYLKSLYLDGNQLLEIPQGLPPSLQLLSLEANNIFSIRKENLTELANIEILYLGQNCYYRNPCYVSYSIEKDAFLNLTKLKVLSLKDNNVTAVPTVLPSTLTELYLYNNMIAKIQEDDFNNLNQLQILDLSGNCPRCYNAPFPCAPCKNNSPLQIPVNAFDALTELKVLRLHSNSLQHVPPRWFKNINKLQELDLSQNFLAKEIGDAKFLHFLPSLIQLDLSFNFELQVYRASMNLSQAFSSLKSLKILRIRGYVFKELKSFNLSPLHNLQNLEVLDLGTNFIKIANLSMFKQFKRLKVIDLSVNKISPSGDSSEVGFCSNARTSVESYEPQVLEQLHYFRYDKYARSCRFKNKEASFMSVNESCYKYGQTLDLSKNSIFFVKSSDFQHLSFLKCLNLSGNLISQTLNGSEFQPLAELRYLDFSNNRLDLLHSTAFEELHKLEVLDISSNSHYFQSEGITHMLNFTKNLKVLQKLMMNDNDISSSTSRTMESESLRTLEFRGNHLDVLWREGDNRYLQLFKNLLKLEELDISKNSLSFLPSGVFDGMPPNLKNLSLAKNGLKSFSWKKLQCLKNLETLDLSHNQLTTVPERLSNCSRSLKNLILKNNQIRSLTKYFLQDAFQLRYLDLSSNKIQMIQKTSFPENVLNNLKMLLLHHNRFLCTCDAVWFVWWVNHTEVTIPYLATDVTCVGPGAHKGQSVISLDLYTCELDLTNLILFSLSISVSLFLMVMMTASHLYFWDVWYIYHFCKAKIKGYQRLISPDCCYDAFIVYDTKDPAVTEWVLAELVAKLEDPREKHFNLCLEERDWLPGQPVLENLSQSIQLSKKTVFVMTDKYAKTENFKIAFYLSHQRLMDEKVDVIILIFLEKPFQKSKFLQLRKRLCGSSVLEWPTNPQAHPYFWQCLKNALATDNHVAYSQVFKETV
Procedure, shortened: (§1)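 HEK293 cells stably expressing human TLR7 or TLR8, transiently transfected with SEAP reporter plasmid; medium replaced, SIMRA compounds added, 18 h incubation. Supernatant SEAP measured by QuantiBlue; expressed as fold increase in NF-κB activity over PBS control. Tabulated data at 50 μg/mL, representative of three independent experiments.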

[2] = biological target: T2, Toll-like receptor 8 (Homo sapiens) (UniProt Q9NR97); assay: Activation of human TLR8 expressed in HEK293XL assessed as fold induction of NF-kappaB activity at 50 ug/ml after 18 hrs by reporter gene assay relative to control; procedure, shortened: as §1
T2 sequence (whole entry): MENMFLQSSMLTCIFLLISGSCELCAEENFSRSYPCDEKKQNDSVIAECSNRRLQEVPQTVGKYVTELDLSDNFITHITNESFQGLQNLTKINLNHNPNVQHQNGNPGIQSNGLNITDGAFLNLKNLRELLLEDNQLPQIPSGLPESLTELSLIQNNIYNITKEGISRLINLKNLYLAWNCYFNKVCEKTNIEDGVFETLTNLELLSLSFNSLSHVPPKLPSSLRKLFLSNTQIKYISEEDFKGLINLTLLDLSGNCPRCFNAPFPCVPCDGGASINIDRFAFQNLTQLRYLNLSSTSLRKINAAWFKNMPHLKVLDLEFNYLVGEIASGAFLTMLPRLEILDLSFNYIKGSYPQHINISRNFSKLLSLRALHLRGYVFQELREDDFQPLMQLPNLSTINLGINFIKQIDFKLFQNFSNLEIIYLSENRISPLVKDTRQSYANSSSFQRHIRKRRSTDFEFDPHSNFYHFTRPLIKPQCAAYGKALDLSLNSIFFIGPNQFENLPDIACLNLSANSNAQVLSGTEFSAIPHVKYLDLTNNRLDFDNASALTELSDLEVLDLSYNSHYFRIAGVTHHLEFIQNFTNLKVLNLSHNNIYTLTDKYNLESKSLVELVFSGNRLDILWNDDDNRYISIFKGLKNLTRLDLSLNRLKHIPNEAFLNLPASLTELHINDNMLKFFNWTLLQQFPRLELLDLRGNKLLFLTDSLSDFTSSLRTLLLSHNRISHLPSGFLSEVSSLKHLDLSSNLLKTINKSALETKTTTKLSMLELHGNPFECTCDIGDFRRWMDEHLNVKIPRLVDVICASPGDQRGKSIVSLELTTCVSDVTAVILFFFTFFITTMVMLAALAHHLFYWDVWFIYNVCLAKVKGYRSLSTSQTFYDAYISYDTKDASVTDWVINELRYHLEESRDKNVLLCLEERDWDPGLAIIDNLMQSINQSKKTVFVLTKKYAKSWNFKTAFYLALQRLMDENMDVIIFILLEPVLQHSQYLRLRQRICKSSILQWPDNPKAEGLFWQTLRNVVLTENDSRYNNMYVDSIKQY

[3] = biological target: Toll-like receptor 3 (Homo sapiens) (UniProt O15455); assay: Activation of human TLR3 expressed in HEK293 assessed as induction of NF-kappaB activity reporter gene assay; type: cell-based
Toll-like receptor 3 (Homo sapiens), sequence (O15455 whole entry): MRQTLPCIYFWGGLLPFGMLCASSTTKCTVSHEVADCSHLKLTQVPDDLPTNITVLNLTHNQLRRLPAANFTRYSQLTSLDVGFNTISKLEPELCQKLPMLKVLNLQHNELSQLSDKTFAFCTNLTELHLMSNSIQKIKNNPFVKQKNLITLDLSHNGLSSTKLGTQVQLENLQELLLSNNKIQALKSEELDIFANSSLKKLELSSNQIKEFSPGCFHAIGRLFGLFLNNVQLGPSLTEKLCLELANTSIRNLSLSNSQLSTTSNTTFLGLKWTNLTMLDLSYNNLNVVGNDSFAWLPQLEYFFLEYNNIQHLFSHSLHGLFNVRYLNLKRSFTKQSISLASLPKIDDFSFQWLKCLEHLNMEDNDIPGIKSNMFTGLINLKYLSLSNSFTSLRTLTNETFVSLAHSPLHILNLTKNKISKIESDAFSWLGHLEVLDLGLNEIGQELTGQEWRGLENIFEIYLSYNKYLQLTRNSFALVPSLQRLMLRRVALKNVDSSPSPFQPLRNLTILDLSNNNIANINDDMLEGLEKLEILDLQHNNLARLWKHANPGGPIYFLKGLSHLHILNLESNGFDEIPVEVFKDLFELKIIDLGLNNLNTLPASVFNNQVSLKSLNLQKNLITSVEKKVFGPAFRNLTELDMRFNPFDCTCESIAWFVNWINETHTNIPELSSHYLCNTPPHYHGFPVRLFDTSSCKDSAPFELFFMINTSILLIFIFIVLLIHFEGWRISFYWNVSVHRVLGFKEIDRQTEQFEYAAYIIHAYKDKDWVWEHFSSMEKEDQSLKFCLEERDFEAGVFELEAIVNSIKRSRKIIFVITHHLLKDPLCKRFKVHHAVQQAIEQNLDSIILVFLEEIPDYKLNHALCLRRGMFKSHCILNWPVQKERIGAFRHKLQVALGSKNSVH

[4] = test system: Splenocyte; assay: Immunomodulatory activity in C57BL/6 mouse splenocytes bearing TLR7 receptor assessed as IL12 release at 100 ug/ml after 24 hrs by ELISA; type: functional, cell-based
Procedure, shortened: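 C57BL/6 splenocytes in RPMI 1640 with 10% FBS, penicillin/streptomycin, 2 mM L-glutamine, plated at 5 × 10^6 cells/mL; compounds in PBS added, 37 °C for 24 h. Supernatant IL-12 and IL-6 by ELISA; representative of three independent experiments.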

Structure (SMILES)	fold change (FC) [1]	fold change (FC) [2]	Activity [3]	Activity [4]
Nc1ccn([C@@H]2O[C@H](COP(=O)(S)O[C@H]3[C@@H](O)[C@H](n4ccc(N)nc4=O)O[C@@H]3COP(=O)(S)O[C@H]3[C@@H](O)[C@H](n4cnc5c(N)ncnc54)O[C@@H]3COP(=O)(S)O[C@H]3[C@@H](O)[C@H](n4ccc5c(=O)[nH]c(N)nc54)O[C@@H]3COP(=O)(S)O[C@H]3[C@@H](O)[C@H](n4ccc(=O)[nH]c4=O)O[C@@H]3COP(=O)(S)O[C@H]3[C@@H](O)[C@H](n4ccc(=O)[nH]c4=O)O[C@@H]3COP(=O)(S)O[C@H]3[C@@H](O)[C@H](n4ccc(N)nc4=O)O[C@@H]3COP(=O)(S)O[C@H]3[C@@H](O)[C@H](n4cnc5c(N)ncnc54)O[C@@H]3CO)[C@@H](OP(=O)(S)OC[C@H]3O[C@@H](n4ccc(=O)[nH]c4=O)[C@H](O)[C@@H]3OP(=O)(S)OC[C@H]3O[C@@H](n4ccc5c(=O)[nH]c(N)nc54)[C@H](O)[C@@H]3OP(=O)(S)OC[C@H]3O[C@@H](n4ccc(=O)[nH]c4=O)[C@H](O)[C@@H]3OP(=O)(S)OCC(O)COP(=O)(S)O[C@H]3[C@@H](O)[C@H](n4ccc(=O)[nH]c4=O)O[C@@H]3COP(=O)(S)O[C@H]3[C@@H](O)[C@H](n4ccc5c(=O)[nH]c(N)nc54)O[C@@H]3COP(=O)(S)O[C@H]3[C@@H](O)[C@H](n4ccc(=O)[nH]c4=O)O[C@@H]3COP(=O)(S)O[C@H]3[C@@H](O)[C@H](n4ccc(N)nc4=O)O[C@@H]3COP(=O)(S)O[C@H]3[C@@H](O)[C@H](n4ccc(N)nc4=O)O[C@@H]3COP(=O)(S)O[C@H]3[C@@H](O)[C@H](n4cnc5c(N)ncnc54)O[C@@H]3COP(=O)(S)O[C@H]3[C@@H](O)[C@H](n4ccc5c(=O)[nH]c(N)nc54)O[C@@H]3COP(=O)(S)O[C@H]3[C@@H](O)[C@H](n4ccc(=O)[nH]c4=O)O[C@@H]3COP(=O)(S)O[C@H]3[C@@H](O)[C@H](n4ccc(=O)[nH]c4=O)O[C@@H]3COP(=O)(S)O[C@H]3[C@@H](O)[C@H](n4ccc(N)nc4=O)O[C@@H]3COP(=O)(S)O[C@H]3[C@@H](O)[C@H](n4cnc5c(N)ncnc54)O[C@@H]3CO)[C@H]2O)c(=O)n1 (some centres not stated)	6.1	0.7	inactive	Active
Nc1ccn([C@@H]2O[C@H](COP(=O)(S)O[C@H]3[C@@H](O)[C@H](n4cnc5c(N)ncnc54)O[C@@H]3COP(=O)(S)O[C@H]3[C@@H](O)[C@H](n4ccc5c(=O)[nH]c(N)nc54)O[C@@H]3COP(=O)(S)O[C@H]3[C@@H](O)[C@H](n4ccc(=O)[nH]c4=O)O[C@@H]3CO)[C@@H](OP(=O)(S)OC[C@H]3O[C@@H](n4ccc5c(=O)[nH]c(N)nc54)[C@H](O)[C@@H]3OP(=O)(S)OC[C@H]3O[C@@H](n4cnc5c(N)ncnc54)[C@H](O)[C@@H]3OC[C@H]3O[C@@H](n4ccc(=O)[nH]c4=O)[C@H](O)[C@@H]3OP(=O)(S)ON[C@H]3O[C@@H](n4ccc5c(=O)[nH]c(N)nc54)[C@H](O)[C@@H]3OP(=O)(S)OC[C@H]3O[C@@H](n4cnc5c(N)ncnc54)[C@H](O)[C@@H]3OP(=O)(S)OC[C@H]3O[C@@H](n4ccc(=O)[nH]c4=O)[C@H](O)[C@@H]3OP(=O)(S)OC[C@H]3O[C@@H](n4ccc(=O)[nH]c4=O)[C@H](O)[C@@H]3OP(=O)(S)OCC(O)COP(=O)(S)O[C@H]3[C@@H](O)[C@H](n4ccc(=O)[nH]c4=O)O[C@@H]3COP(=O)(S)O[C@H]3[C@@H](O)[C@H](n4ccc(=O)[nH]c4=O)O[C@@H]3COP(=O)(S)O[C@H]3[C@@H](O)[C@H](n4cnc5c(N)ncnc54)O[C@@H]3COP(=O)(S)O[C@H]3[C@@H](O)[C@H](n4ccc5c(=O)[nH]c(N)nc54)O[C@@H]3NOP(=O)(S)O[C@H]3[C@@H](O)[C@H](n4ccc(=O)[nH]c4=O)O[C@@H]3CO[C@H]3[C@@H](O)[C@H](n4cnc5c(N)ncnc54)O[C@@H]3COP(=O)(S)O[C@H]3[C@@H](O)[C@H](n4ccc5c(=O)[nH]c(N)nc54)O[C@@H]3COP(=O)(S)O[C@H]3[C@@H](O)[C@H](n4ccc(N)nc4=O)O[C@@H]3COP(=O)(S)O[C@H]3[C@@H](O)[C@H](n4cnc5c(N)ncnc54)O[C@@H]3COP(=O)(S)O[C@H]3[C@@H](O)[C@H](n4ccc5c(=O)[nH]c(N)nc54)O[C@@H]3COP(=O)(S)O[C@H]3[C@@H](O)[C@H](n4ccc(=O)[nH]c4=O)O[C@@H]3CO)[C@H]2O)c(=O)n1 (some centres not stated)	18.4	4.6	inactive	Active
Nc1ccn([C@@H]2O[C@H](COP(=O)(S)O[C@H]3[C@@H](O)[C@H](n4cnc5c(N)ncnc54)O[C@@H]3COP(=O)(S)O[C@H]3[C@@H](O)[C@H](n4ccc5c(=O)[nH]c(N)nc54)O[C@@H]3COP(=O)(S)O[C@H]3[C@@H](O)[C@H](n4ccc(=O)[nH]c4=O)O[C@@H]3COP(=O)(S)O[C@H]3[C@@H](O)[C@H](n4ccc(=O)[nH]c4=O)O[C@@H]3COP(=O)(S)O[C@H]3[C@@H](O)[C@H](n4cnc5c(N)ncnc54)O[C@@H]3COP(=O)(S)O[C@H]3[C@@H](O)[C@H](n4cnc5c(N)ncnc54)O[C@@H]3CO)[C@@H](OP(=O)(S)OC[C@H]3O[C@@H](n4ccc5c(=O)[nH]c(N)nc54)[C@H](O)[C@@H]3OP(=O)(S)OC[C@H]3O[C@@H](n4ccc(N)nc4=O)[C@H](O)[C@@H]3OP(=O)(S)OC[C@H]3O[C@@H](n4ccc(=O)[nH]c4=O)[C@H](O)[C@@H]3OP(=O)(S)OC[C@H]3O[C@@H](n4ccc5c(=O)[nH]c(N)nc54)[C@H](O)[C@@H]3OP(=O)(S)OCC(O)COP(=O)(S)O[C@H]3[C@@H](O)[C@H](n4ccc5c(=O)[nH]c(N)nc54)O[C@@H]3COP(=O)(S)O[C@H]3[C@@H](O)[C@H](n4ccc(=O)[nH]c4=O)O[C@@H]3COP(=O)(S)O[C@H]3[C@@H](O)[C@H](n4ccc(N)nc4=O)O[C@@H]3COP(=O)(S)O[C@H]3[C@@H](O)[C@H](n4ccc5c(=O)[nH]c(N)nc54)O[C@@H]3COP(=O)(S)O[C@H]3[C@@H](O)[C@H](n4ccc(N)nc4=O)O[C@@H]3COP(=O)(S)O[C@H]3[C@@H](O)[C@H](n4cnc5c(N)ncnc54)O[C@@H]3COP(=O)(S)O[C@H]3[C@@H](O)[C@H](n4ccc5c(=O)[nH]c(N)nc54)O[C@@H]3COP(=O)(S)O[C@H]3[C@@H](O)[C@H](n4ccc(=O)[nH]c4=O)O[C@@H]3COP(=O)(S)O[C@H]3[C@@H](O)[C@H](n4ccc(=O)[nH]c4=O)O[C@@H]3COP(=O)(S)O[C@H]3[C@@H](O)[C@H](n4cnc5c(N)ncnc54)O[C@@H]3COP(=O)(S)O[C@H]3[C@@H](O)[C@H](n4cnc5c(N)ncnc54)O[C@@H]3CO)[C@H]2O)c(=O)n1 (some centres not stated)	22.9	0.2	inactive	Active
